Measured values published in ChEMBL document CHEMBL1156736, “Multidentate small-molecule inhibitors of vaccinia H1-related (VHR) phosphatase decrease proliferation of cervix cancer cells” (J Med Chem, 2009).
The source made the active and inactive calls. No cut-off for these calls is given here.

Key:
[1] = target: T1, Dual specificity protein phosphatase 1 (Homo sapiens, UniProt P28562); test: Inhibition of recombinant MKP1
T1 sequence (P28562 whole entry): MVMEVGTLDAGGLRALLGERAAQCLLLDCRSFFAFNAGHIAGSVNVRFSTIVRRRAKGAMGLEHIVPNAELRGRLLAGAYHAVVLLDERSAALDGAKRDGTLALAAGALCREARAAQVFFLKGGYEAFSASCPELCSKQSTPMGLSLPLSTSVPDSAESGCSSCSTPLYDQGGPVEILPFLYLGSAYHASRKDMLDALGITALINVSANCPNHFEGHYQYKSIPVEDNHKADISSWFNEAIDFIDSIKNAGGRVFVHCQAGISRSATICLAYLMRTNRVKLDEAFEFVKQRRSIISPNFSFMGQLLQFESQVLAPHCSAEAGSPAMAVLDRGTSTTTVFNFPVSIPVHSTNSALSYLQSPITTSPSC

[2] = target: T2, M-phase inducer phosphatase 1 (Homo sapiens, UniProt P30304); test: Inhibition of recombinant Cdc25a
T2 sequence (P30304 whole entry): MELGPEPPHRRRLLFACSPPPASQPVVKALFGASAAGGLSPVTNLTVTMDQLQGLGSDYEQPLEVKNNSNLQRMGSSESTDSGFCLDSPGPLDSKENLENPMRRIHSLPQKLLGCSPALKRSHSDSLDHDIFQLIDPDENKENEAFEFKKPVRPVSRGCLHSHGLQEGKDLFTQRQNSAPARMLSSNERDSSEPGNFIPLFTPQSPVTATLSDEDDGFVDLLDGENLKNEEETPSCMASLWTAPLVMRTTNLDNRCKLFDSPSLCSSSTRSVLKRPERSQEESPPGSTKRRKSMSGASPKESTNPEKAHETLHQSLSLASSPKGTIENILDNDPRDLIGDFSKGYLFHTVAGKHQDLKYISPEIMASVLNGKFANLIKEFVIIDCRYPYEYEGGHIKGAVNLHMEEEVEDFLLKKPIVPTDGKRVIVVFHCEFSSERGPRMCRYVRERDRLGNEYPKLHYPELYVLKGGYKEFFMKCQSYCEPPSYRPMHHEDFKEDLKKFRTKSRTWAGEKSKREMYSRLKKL

[3] = target: T3, Tyrosine-protein phosphatase non-receptor type 7 (Homo sapiens, UniProt P35236); test: Inhibition of recombinant HePTP
T3 sequence (P35236 whole entry): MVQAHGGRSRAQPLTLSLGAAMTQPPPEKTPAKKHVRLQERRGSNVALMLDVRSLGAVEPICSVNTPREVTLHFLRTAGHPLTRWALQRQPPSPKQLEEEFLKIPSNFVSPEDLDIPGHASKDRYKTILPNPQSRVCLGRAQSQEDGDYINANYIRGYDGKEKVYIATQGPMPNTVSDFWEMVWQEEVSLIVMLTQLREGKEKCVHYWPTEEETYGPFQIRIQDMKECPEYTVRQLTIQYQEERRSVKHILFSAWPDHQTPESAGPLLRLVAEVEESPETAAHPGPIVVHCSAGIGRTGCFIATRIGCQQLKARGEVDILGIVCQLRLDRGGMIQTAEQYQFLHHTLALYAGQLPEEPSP

[4] = target: T4, Receptor-type tyrosine-protein phosphatase C (Homo sapiens, UniProt P08575); test: Inhibition of recombinant CD45
T4 sequence (P08575 whole entry): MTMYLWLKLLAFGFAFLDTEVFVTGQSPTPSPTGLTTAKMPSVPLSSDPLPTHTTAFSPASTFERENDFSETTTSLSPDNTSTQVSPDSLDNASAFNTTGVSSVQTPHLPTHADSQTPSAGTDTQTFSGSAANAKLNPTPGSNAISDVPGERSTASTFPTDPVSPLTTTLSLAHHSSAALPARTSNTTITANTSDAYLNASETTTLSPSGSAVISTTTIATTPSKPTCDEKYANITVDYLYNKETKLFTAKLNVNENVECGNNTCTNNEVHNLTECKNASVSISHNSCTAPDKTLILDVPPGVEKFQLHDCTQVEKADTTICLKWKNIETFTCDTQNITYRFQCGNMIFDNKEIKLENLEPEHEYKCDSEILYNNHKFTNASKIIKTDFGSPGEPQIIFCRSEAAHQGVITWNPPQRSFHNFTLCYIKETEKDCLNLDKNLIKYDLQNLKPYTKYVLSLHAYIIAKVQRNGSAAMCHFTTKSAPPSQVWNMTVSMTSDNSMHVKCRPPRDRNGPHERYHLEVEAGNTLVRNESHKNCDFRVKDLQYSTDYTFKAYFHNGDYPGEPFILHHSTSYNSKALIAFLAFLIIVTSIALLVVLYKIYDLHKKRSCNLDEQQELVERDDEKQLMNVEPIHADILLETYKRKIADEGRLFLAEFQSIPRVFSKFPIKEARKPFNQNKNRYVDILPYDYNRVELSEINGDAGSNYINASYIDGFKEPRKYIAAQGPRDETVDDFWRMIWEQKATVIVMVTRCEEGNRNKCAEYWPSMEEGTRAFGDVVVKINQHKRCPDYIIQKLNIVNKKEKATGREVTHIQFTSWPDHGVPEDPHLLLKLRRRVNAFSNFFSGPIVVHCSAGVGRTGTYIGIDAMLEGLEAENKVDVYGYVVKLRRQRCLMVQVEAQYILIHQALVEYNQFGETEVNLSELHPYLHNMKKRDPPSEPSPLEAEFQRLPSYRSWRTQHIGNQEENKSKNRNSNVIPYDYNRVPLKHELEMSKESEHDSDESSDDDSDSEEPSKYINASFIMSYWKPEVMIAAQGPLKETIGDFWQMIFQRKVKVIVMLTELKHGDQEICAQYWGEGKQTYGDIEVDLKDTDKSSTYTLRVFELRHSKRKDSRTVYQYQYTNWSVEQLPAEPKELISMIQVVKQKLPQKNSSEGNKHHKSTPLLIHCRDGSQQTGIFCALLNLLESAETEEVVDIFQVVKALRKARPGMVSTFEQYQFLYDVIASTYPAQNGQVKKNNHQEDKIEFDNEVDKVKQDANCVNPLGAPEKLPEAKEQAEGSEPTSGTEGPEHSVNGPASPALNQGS

[5] = target: T5, Tyrosine-protein phosphatase non-receptor type 1 (Homo sapiens, UniProt P18031); test: Inhibition of recombinant PTP1B
T5 sequence (P18031 whole entry): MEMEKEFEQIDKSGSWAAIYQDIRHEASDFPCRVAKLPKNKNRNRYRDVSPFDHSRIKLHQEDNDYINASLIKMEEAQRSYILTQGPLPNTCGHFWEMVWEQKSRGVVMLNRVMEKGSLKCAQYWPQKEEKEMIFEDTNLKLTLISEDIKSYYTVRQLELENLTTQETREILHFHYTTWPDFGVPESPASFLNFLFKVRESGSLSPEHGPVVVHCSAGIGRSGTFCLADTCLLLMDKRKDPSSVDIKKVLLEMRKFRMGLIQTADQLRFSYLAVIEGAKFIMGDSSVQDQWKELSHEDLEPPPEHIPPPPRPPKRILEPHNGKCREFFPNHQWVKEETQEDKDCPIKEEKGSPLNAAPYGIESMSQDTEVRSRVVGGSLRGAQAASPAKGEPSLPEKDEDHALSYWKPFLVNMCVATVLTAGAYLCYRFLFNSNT

[6] = test system: HeLa; test: Antiproliferative activity against human HeLa cells at 20 uM after 24 hrs by Trypan blue assay; format: functional
Method in brief: (§1)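 10^5 cells (HeLa in DMEM/10% FCS; primary normal keratinocytes from hysterectomy tissue, trypsin-EDTA dispersed, in K-SFM with EGF, pituitary hormone) treated 24 h with 20 μM inhibitor or DMSO; trypsinized and counted with trypan blue in a counting chamber; cell numbers as percentage of DMSO control; mean ± SD, three independent experiments.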

[7] = test system: HeLa; test: Antiproliferative activity against human HeLa cells at 20 uM after 24 hrs by [3H]thymidine incorporation assay relative to control; format: functional
Method in brief: (§2)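 5×10^4 cells in DMEM complete medium exposed 24 h to 20 μM inhibitor or DMSO vehicle; [3H]thymidine ([…]) added for final 4 h, cells harvested onto glass fiber filters, radioactivity by scintillation counting; expressed relative to DMSO control; mean ± SD of three independent experiments.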

[8] = test system: Ca-Ski; test: Antiproliferative activity against human CaSki cells at 20 uM after 24 hrs by [3H]thymidine incorporation assay relative to control; format: functional; method in brief: as §2
[9] = test system: Keratinocyte; test: Cytotoxicity against human keratinocytes at 20 uM after 24 hrs by Trypan blue assay; format: functional, cell-based; method in brief: as §1
[10] = test system: HeLa; test: Induction of apoptosis in human HeLa cells assessed as apoptotic cells at 20 uM after 24 hrs by annexin V/propidium iodide based flow cytometry; format: functional, cell-based
Method in brief: (§3)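 10^5 cells in DMEM/10% FCS incubated 24 h with 20 μM inhibitor or DMSO, trypsinized; half of cells stained with AnnexinV-FITC and propidium iodide, analysed by flow cytometry; live cells taken as AnnexinV- and PI-negative; mean ± SD from three independent experiments.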

[11] = test system: Ca-Ski; test: Induction of apoptosis in human CaSki cells assessed as apoptotic cells at 20 uM after 24 hrs by annexin V/propidium iodide based flow cytometry; format: functional, cell-based; method in brief: as §3
[12] = target: Dual specificity protein phosphatase 3 (Homo sapiens, UniProt P51452); test: Inhibition of recombinant vaccina H1-related phosphatase
Chain of Dual specificity protein phosphatase 3 (P51452 whole entry): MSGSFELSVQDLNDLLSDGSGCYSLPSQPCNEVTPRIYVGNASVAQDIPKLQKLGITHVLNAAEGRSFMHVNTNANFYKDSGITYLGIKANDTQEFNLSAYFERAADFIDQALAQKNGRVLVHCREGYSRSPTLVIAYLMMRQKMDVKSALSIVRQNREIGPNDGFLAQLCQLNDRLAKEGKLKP

SMILES	IC50 [1] [nM]	IC50 [2] [nM]	IC50 [3] [nM]	IC50 [4] [nM]	IC50 [5] [nM]	Activity [6]	Activity [7]	Activity [8] [%]	Activity [9]	Activity [10]	Activity [11]	IC50 [12] [nM]
O=C1/C(=C/c2cn(-c3ccccc3)nc2-c2ccc(S(=O)(=O)N3CCCCC3)cc2)SC(=S)N1CCS(=O)(=O)O	2800	> 10000	2400	1800	2200	Active	<=30%	>50				
O=C1/C(=C/c2cn(-c3ccccc3)nc2-c2ccc(OCc3ccccc3)cc2)SC(=S)N1CCS(=O)(=O)O			1500		1800	Active	<=30%	>50				
O=C1/C(=C/c2cn(-c3ccccc3)nc2-c2ccc(OCc3ccc(Cl)cc3)cc2)SC(=S)N1CCS(=O)(=O)O		2400				Active	<=30%	>50	Not toxic			
O=C1/C(=C/c2cn(-c3ccccc3)nc2-c2ccc(OCc3ccccc3F)cc2)SC(=S)N1CCS(=O)(=O)O	520	2800	870	500	420	>50%	58%	74		inactive	inactive	
O=C1/C(=C/c2cn(-c3ccccc3)nc2-c2ccc(OCc3ccccc3Cl)cc2)SC(=S)N1CCS(=O)(=O)O	470	3400	1200	300	590	Active	<=30%	>50		inactive	inactive	71
